This note sets out measurements from ChEMBL document CHEMBL1154034, “Piperazinyl-glutamate-pyridines as potent orally bioavailable P2Y12 antagonists for inhibition of platelet aggregation” (Bioorg Med Chem Lett, 2009).

The subject of one data set is Rattus norvegicus. The experiment in a line: Antithrombotic activity in po dosed rat arterial thrombosis model assessed as inhibition of ferric chloride-induced thrombus formation. The class given is functional, organism-based.
A short description of data set [1]: Clearance in Sprague-Dawley rat at 2 mg/kg, iv and 5 mg/kg, po. The class given is ADME, organism-based. The note with it: in vivo. Summed up:
(§1)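 Male Sprague–Dawley rats, n = 2–4. Dosed by iv infusion at 2 mg/kg and orally at 5 mg/kg.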

Data set [2] is described as follows: Drug concentration in rat bile at 2 mg/kg, iv after 4 hrs. The format is ADME, organism-based. Details: dose 2 mg/kg, route intravenous. The note with it: read-out: Drug uptake. The procedure, abridged:
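Rats dosed at 2 mg/kg iv; bile collected over 4 h and the fraction of dose recovered determined.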

Data set [3] is described as follows: Volume of distribution at steady state in Sprague-Dawley rat at 2 mg/kg, iv and 5 mg/kg, po. Conditions: in vivo, read-out: Vdss. The class given is ADME, organism-based. Summed up: as §1
A short description of data set [4]: Solubility of the compound. The class given is physicochemical.
Data set [5] addresses T1, P2Y purinoceptor 12 (Homo sapiens, UniProt Q9H244). The experiment in a line: Antagonist activity at human P2Y12 receptor assessed as inhibition of ADP-induced platelet-rich plasma aggregation by turbidimetric method. The class given is functional, cell-free.
The target in data set [6] is T1, P2Y purinoceptor 12. Put plainly: Binding affinity to human recombinant P2Y12 receptor expressed in CHO cells. The format is cell-based.
Data set [7] is described as follows: Effective half life in Sprague-Dawley rat at 2 mg/kg, iv and 5 mg/kg, po. Conditions: in vivo. The class given is ADME, organism-based. Summed up:
as §1

The subject of data set [8] is Salmonella enterica subsp. enterica. The experiment in a line: Toxicity in Salmonella Typhimurium by Ames test. The class given is organism-based. The note with it: salmonella enterica subsp. enterica serovar typhimurium. Background: The Ames test detects mutagens through reverse mutation in bacteria.
The nature of another data set: in vivo. The note with it: Sprague-Dawley, rat, po, 5 mg/kg.

Each structure is given as a SMILES string.

T1 sequence (Q9H244 whole entry): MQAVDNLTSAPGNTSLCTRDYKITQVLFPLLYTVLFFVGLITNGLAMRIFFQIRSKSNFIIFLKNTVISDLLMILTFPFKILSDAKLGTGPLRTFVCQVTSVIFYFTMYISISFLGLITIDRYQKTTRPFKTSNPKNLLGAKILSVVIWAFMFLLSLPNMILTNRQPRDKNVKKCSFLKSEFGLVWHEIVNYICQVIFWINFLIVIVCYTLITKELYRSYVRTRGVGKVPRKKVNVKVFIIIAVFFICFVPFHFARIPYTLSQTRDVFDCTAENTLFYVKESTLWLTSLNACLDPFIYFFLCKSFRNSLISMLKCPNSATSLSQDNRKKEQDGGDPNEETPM

The Ki is the equilibrium dissociation constant of an inhibitor or competing ligand from its target. In general, half-life refers to the time needed for the level to fall by half in the phase considered. Consider `CCCCCOC(=O)N1CCN(C(=O)[C@H](CCC(=O)O)NC(=O)c2cc(N3CCC(COC)CC3)cc(-c3ccccc3)n2)CC1`, for which the figures for the Activity entry (in the data set with Rattus norvegicus; in data set [8]) were “Dose-dependent effect” and “Non-toxic”, respectively. For the same compound, the clearance in data set [1] came out at 3 mL/min/kg. Further, the dose excreted at 4 h in data set [2] came out at 70%. The Vd in [3] was 0.3 L/kg. Also, the solubility entry in data set [4] was “Soluble”. In addition, the Kb on P2Y purinoceptor 12 [5] is 300 nM; on P2Y purinoceptor 12 [6], 8.5 nM. Also, on P2Y purinoceptor 12 [6], the Ki came out at 15 nM. In data set [7], this compound gave a half-life of 42 min.
By bioavailability is commonly meant dose-corrected exposure relative to a reference, in per cent. Read a high bioavailability as much systemic uptake. On to `CCCCCOC(=O)N1CCN(C(=O)[C@H](CCC(=O)O)NC(=O)c2cc(OC3CCNCC3)cc(-c3ccccc3)n2)CC1`, for which the bioavailability in the data set “in vivo” was 1%. This compound came in with a clearance in [1] of 133 mL/min/kg. The Vd in data set [3] came to 3.1 L/kg. Moreover, the Ki at P2Y purinoceptor 12 [6] was determined as 3.8 nM. The compound also gave a half-life in data set [7] of 18 min.
`CCCCCOC(=O)N1CCN(C(=O)[C@H](CCC(=O)O)NC(=O)c2cccc(-c3ccccc3)n2)CC1` came in with a bioavailability in “in vivo” of 70%. In data set [1], the clearance is 89 mL/min/kg. Also, in [3], the Vd amounted to 10.3 L/kg. Besides, the Ki on P2Y purinoceptor 12 [6] worked out at 11 nM. This compound also showed a half-life in data set [7] of 78 min.
